Experimental data published in ChEMBL document CHEMBL1157660, “Synthesis and biological evaluation of 2',5'-dimethoxychalcone derivatives as microtubule-targeted anticancer agents” (Bioorg Med Chem, 2010).
Calls of active or inactive are those of the source. The calls are words filed in the database; no cut-off is given here.

What was measured:
[1] = Cytotoxicity against human NTUB1 cells after 72 hrs by MTT assay; assay type: functional, cell-based; details: NTUB1, 72 h
Procedure, shortened: (§1)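 MTT assay: 1800 cells/well plated, overnight at 37 °C, then graded concentrations for 72 h at 37 °C. MTT added for 3 h, plates centrifuged, formazan dissolved in DMSO, absorbance read at 540 nm. Viability as percent of control; IC50 by median-effect analysis, mean ± SD. Cells grown in RPMI 1640 with 10% FBS.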

PC-3 [2] = assay: Cytotoxicity against human PC3 cells after 72 hrs by MTT assay; assay type: functional, cell-based; details: PC-3, 72 h; procedure, shortened: as §1
[3] = Cell cycle arrest in human NTUB1 cells assessed as accumulation at G2/M phase at 1 uM after 24 hrs by propidium iodide staining-based FACS analysis; assay type: functional
Procedure, shortened: (§2)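 Cells (6×10^5 plated) treated 24 h; 20 µM cisplatin as reference, medium-only control. Harvested by trypsinization, PBS-washed, fixed overnight in ice-cold methanol at −20 °C. Stained 30 min at room temperature in PBS with 50 µg/mL propidium iodide plus 50 µg/mL RNase A. DNA content by FACScan flow cytometry; sub-G1 taken as apoptosis. Representative of three independent experiments.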

[4] = Cell cycle arrest in human NTUB1 cells assessed as accumulation at S phase at 1 uM after 24 hrs by propidium iodide staining-based FACS analysis; assay type: functional; procedure, shortened: as §2
[5] = Cell cycle arrest in human NTUB1 cells assessed as accumulation at G1 phase at 1 uM after 24 hrs by propidium iodide staining-based FACS analysis; assay type: functional; procedure, shortened: as §2
[6] = Cell cycle arrest in human NTUB1 cells assessed as accumulation at sub-G1 phase at 1 uM after 24 hrs by propidium iodide staining-based FACS analysis; assay type: functional; procedure, shortened: as §2
[7] = Cell cycle arrest in human NTUB1 cells assessed as accumulation at G2/M phase at 3 uM after 24 hrs by propidium iodide staining-based FACS analysis; assay type: functional; procedure, shortened: as §2
[8] = Cell cycle arrest in human NTUB1 cells assessed as accumulation at S phase at 3 uM after 24 hrs by propidium iodide staining-based FACS analysis; assay type: functional; procedure, shortened: as §2
[9] = Cell cycle arrest in human NTUB1 cells assessed as accumulation at G1 phase at 3 uM after 24 hrs by propidium iodide staining-based FACS analysis; assay type: functional; procedure, shortened: as §2
[10] = Cell cycle arrest in human NTUB1 cells assessed as accumulation at sub-G1 phase at 3 uM after 24 hrs by propidium iodide staining-based FACS analysis; assay type: functional; procedure, shortened: as §2
PC-3 [11] = assay: Cell cycle arrest in human PC3 cells assessed as accumulation at G2/M phase at 1 uM after 24 hrs by propidium iodide staining-based FACS analysis; assay type: functional; procedure, shortened: as §2
PC-3 [12] = assay: Cell cycle arrest in human PC3 cells assessed as accumulation at S phase at 1 uM after 24 hrs by propidium iodide staining-based FACS analysis; assay type: functional; procedure, shortened: as §2
PC-3 [13] = assay: Cell cycle arrest in human PC3 cells assessed as accumulation at G1 phase at 1 uM after 24 hrs by propidium iodide staining-based FACS analysis; assay type: functional; procedure, shortened: as §2
PC-3 [14] = assay: Cell cycle arrest in human PC3 cells assessed as accumulation at sub-G1 phase at 1 uM after 24 hrs by propidium iodide staining-based FACS analysis; assay type: functional; procedure, shortened: as §2
PC-3 [15] = assay: Cell cycle arrest in human PC3 cells assessed as accumulation at G2/M phase at 3 uM after 24 hrs by propidium iodide staining-based FACS analysis; assay type: functional; procedure, shortened: as §2
PC-3 [16] = assay: Cell cycle arrest in human PC3 cells assessed as accumulation at S phase at 3 uM after 24 hrs by propidium iodide staining-based FACS analysis; assay type: functional; procedure, shortened: as §2
PC-3 [17] = assay: Cell cycle arrest in human PC3 cells assessed as accumulation at G1 phase at 3 uM after 24 hrs by propidium iodide staining-based FACS analysis; assay type: functional; procedure, shortened: as §2
PC-3 [18] = assay: Cell cycle arrest in human PC3 cells assessed as accumulation at sub-G1 phase at 3 uM after 24 hrs by propidium iodide staining-based FACS analysis; assay type: functional; procedure, shortened: as §2
NTUB1 [19] = assay: Inhibition of alpha-tubulin assembly in human NTUB1 cells at 0.3 to 1 uM after 24 hrs by DAPI staining-based microscopic analysis; assay type: cell-based
Procedure, shortened: (§3)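 NTUB1 cells seeded on serum-coated coverslips (10⁵ cells/well), incubated overnight, then treated 24 h. Fixed in 2% formaldehyde/PBS 20 min and permeabilized in cold methanol 3 min. Stained overnight with anti-α-tubulin primary, then rhodamine goat anti-rabbit secondary with 1 µg/mL DAPI for 1 h at room temperature. Mounted in 80% glycerol/PBS and examined by fluorescence microscopy; untreated medium control.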

NTUB1 [20] = assay: Stabilization GDP-bound alpha-tubulin in human NTUB1 cells assessed as microtubule disassembly at 50 to 100 uM after 6 hrs by Western blot analysis; assay type: cell-based
Procedure, shortened: (§4)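 NTUB1 cells (1×10^6 per dish) treated 6 h; 500 nM paclitaxel reference. Lysed in Tris-HCl pH 6.8 buffer with MgCl2, EGTA, 0.5% NP-40 and protease/phosphatase inhibitors. Centrifuged 15,000g, 10 min, 4 °C to separate soluble (supernatant) from polymerized (pellet) tubulin. Fractions run on 10% SDS-PAGE and immunoblotted for α-tubulin, β-actin as control, chemiluminescent detection.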

NTUB1 [21] = assay: Stabilization GDP-bound alpha-tubulin in human NTUB1 cells assessed as microtubule disassembly at 10 uM after 6 hrs by Western blot analysis; assay type: cell-based; procedure, shortened: as §4
NTUB1 [22] = assay: Stabilization GDP-bound alpha-tubulin in human NTUB1 cells assessed as microtubule disassembly at 500 nM after 6 hrs by Western blot analysis; assay type: cell-based; procedure, shortened: as §4
NTUB1 [23] = assay: Inhibition of alpha-tubulin assembly in human NTUB1 cells at 10 to 100 uM after 6 hrs by Western blot analysis; assay type: cell-based; procedure, shortened: as §4
NTUB1 [24] = assay: Antimitotic activity in human NTUB1 cells assessed as accumulation of mitotic arrest cells at 0.3 to 1 uM after 24 hrs by DAPI staining-based microscopic analysis; assay type: functional, cell-based; procedure, shortened: as §3
NTUB1 [25] = assay: Antimitotic activity in human NTUB1 cells assessed as appearance of rounded and dead cells at 0.3 to 3 uM after 24 hrs; assay type: functional, cell-based
Procedure, shortened: (§5)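 NTUB1 cells at 7×10^5 cells per 10 cm dish, treated 24 h; medium-only control. Cell rounding and death scored by light-microscopic morphology.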

NTUB1 [26] = assay: Inhibition of alpha-tubulin assembly in human NTUB1 cells at 10 nM after 24 hrs by DAPI staining-based microscopic analysis; assay type: cell-based; procedure, shortened: as §3
NTUB1 [27] = assay: Antimitotic activity in human NTUB1 cells assessed as accumulation of mitotic arrest cells at 10 nM after 24 hrs by DAPI staining-based microscopic analysis; assay type: functional, cell-based; procedure, shortened: as §3
NTUB1 [28] = assay: Antimitotic activity in human NTUB1 cells assessed as appearance of rounded and dead cells at 10 nM after 24 hrs; assay type: functional, cell-based; procedure, shortened: as §5

## COc1ccc(OC)c(C(=O)/C=C/c2ccc(C(=O)N(C)CCO)cc2)c1
[1]
  IC50: 4.42 µM
PC-3 [2]
  IC50: 5.75 µM

## COc1ccc(OC)c(C(=O)/C=C/c2ccc(C(=O)O)cc2)c1
[1]
  IC50: 5.7 µM
PC-3 [2]
  IC50: 7.24 µM

## COc1ccc(OC)c(C(=O)/C=C/c2ccc(C(=O)OCc3ccccc3)cc2)c1
[1]
  IC50: 13.3 µM
PC-3 [2]
  IC50: 17.9 µM

## CNC(=O)c1ccc(/C=C/C(=O)c2cc(OC)ccc2OC)cc1
[1]
  IC50: 2.2 µM
PC-3 [2]
  IC50: 2.13 µM

## CCOC(=O)c1ccc(/C=C/C(=O)c2cc(OC)ccc2OC)cc1
[1]
  IC50: 4.49 µM
PC-3 [2]
  IC50: 5.7 µM

## COc1ccc(OC)c(C(=O)/C=C/c2ccc(C(=O)N3CCCC3)cc2)c1
[1]
  IC50: 1.26 µM
PC-3 [2]
  IC50: 0.53 µM
[3]
  Activity: 20.4%
[4]
  Activity: 28.8%
[5]
  Activity: 46.6%
[6]
  Activity: 2.16%
[7]
  Activity: 18.3%
[8]
  Activity: 11.3%
[9]
  Activity: 7.03%
[10]
  Activity: 61%
PC-3 [11]
  Activity: 14.02%
PC-3 [12]
  Activity: 25.28%
PC-3 [13]
  Activity: 45.81%
PC-3 [14]
  Activity: 7.8%
PC-3 [15]
  Activity: 27.69%
PC-3 [16]
  Activity: 21.83%
PC-3 [17]
  Activity: 18.44%
PC-3 [18]
  Activity: 24.45%
NTUB1 [19]
  inhibition: Active
NTUB1 [20]
  Activity: Dose-dependent effect
NTUB1 [21]
  Activity: inactive
NTUB1 [22]
  Activity: Active
NTUB1 [23]
  inhibition: inactive
NTUB1 [24]
  Activity: Active
NTUB1 [25]
  Activity: Active

## COc1ccc(OC)c(C(=O)/C=C/c2ccc(C(=O)NC(C)C)cc2)c1
[1]
  IC50: 1.97 µM
PC-3 [2]
  IC50: 1.58 µM
[3]
  Activity: 22.6%
[4]
  Activity: 27.2%
[5]
  Activity: 44.9%
[6]
  Activity: 1.84%
[7]
  Activity: 24.2%
[8]
  Activity: 21.2%
[9]
  Activity: 22.3%
[10]
  Activity: 30.3%
PC-3 [11]
  Activity: 19.22%
PC-3 [12]
  Activity: 25.83%
PC-3 [13]
  Activity: 38.85%
PC-3 [14]
  Activity: 9.25%
PC-3 [15]
  Activity: 25.43%
PC-3 [16]
  Activity: 16.09%
PC-3 [17]
  Activity: 36.73%
PC-3 [18]
  Activity: 14.26%

## COc1ccc(OC)c(C(/C=C/c2ccc(C(=O)NC3CC3)cc2)=N/C2CC2)c1
[1]
  IC50: 3.57 µM
PC-3 [2]
  IC50: 4.26 µM

## CCCOC(=O)c1ccc(/C=C/C(=O)c2cc(OC)ccc2OC)cc1
[1]
  IC50: 6.01 µM
PC-3 [2]
  IC50: 26.9 µM

## COc1ccc(OC)c(C(=O)/C=C/c2ccc(C(=O)O)s2)c1
[1]
  IC50: > 50 µM

## COc1ccc(OC)c(C(=O)/C=C/c2ccc(C(=O)OC(C)C)cc2)c1
[1]
  IC50: 4.42 µM
PC-3 [2]
  IC50: 6.74 µM

## CCCNC(=O)c1ccc(/C=C/C(=O)c2cc(OC)ccc2OC)cc1
[1]
  IC50: 2.26 µM
PC-3 [2]
  IC50: 1.5 µM

## COc1ccc(OC)c(C(=O)/C=C/c2ccc(C(=O)N(C)C)cc2)c1
[1]
  IC50: 3.89 µM
PC-3 [2]
  IC50: 4.58 µM

## COC(=O)c1ccc(/C=C/C(=O)c2cc(OC)ccc2OC)cc1
[1]
  IC50: 3.51 µM
PC-3 [2]
  IC50: 4.85 µM

## CC(=O)O[C@H]1C(=O)[C@@]2(C)[C@H]([C@H](OC(=O)c3ccccc3)[C@]3(O)C[C@H](OC(=O)[C@H](O)[C@@H](NC(=O)c4ccccc4)c4ccccc4)C(C)=C1C3(C)C)[C@]1(OC(C)=O)CO[C@@H]1C[C@@H]2O
NTUB1 [26]
  inhibition: inactive
NTUB1 [27]
  Activity: Active
NTUB1 [28]
  Activity: Active

## CCNC(=O)c1ccc(/C=C/C(=O)c2cc(OC)ccc2OC)cc1
[1]
  IC50: 3.76 µM
PC-3 [2]
  IC50: 4.18 µM

## COc1ccc(OC)c(C(=O)/C=C/c2ccc(C(=O)NC3CCCCC3)cc2)c1
[1]
  IC50: 2.25 µM
PC-3 [2]
  IC50: 6.3 µM

## COc1ccc(OC)c(C(=O)/C=C/c2ccc(C(=O)OCC=C(C)C)cc2)c1
[1]
  IC50: 13.4 µM
PC-3 [2]
  IC50: > 50 µM

## CCN(CC)C(=O)c1ccc(/C=C/C(=O)c2cc(OC)ccc2OC)cc1
[1]
  IC50: 2.69 µM
PC-3 [2]
  IC50: 3.79 µM
